TNF death inh – inhibitors of TNF-alpha triggered necroptosis, primary screen, cell-based, Jurkat FADD-/-, single concentration | Jurkat FADD-/- TNF necroptosis rescue, ATP luminescence, 24 h; 0 = TNF only, 100 = no-TNF cells | activation (protection from cell death), % at 10 µM | hit rate 0.068% among 220,000 | AID 463075, 2010;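 active means activation, meaning protection from cell death, of at least 50% relative to plate controls; inactive means activation below 50%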;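 further: necroptosis triggered by 40 ng/mL TNF-alpha added together with compound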
S1P4 agonist – S1P4 receptor agonists, primary screen, cell-based; S1P4-expressing cell line, agonist reporter assay; activation, % at 4.98 µM; hit rate 0.35% among 220,000; AID 1509, 2009; in the data active means activation above about 11%
Target sequence (O95977 whole entry, looked up): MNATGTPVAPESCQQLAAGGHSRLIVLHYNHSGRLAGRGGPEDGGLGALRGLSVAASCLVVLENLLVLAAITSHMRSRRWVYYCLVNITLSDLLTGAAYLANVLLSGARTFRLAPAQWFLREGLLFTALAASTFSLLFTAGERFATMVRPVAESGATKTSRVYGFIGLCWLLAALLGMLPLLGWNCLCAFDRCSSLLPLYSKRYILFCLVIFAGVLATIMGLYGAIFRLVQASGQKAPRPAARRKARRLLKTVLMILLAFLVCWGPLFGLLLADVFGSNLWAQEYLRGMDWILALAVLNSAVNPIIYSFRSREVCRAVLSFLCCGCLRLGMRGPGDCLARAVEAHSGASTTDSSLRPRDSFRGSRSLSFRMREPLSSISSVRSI
L929 necroptosis – inhibitors of zVAD-triggered necroptosis, primary screen, L929 cells; L929 zVAD necroptosis rescue, ATP luminescence, 24 h; with zVAD 60 µM; viability rescue, % at 10 µM; hit rate 0.38% among 220,000;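 active means activation, scaled between plate controls, above about 75%, limit read from the data; inactive means activation under that limit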
Dynein cargo inh – inhibitors of GR-EGFP nuclear translocation, primary screen, dynein cargo transport inhibitor project, imaging, high-content, 3617.4 mouse cells. AID 1381, 2008. z-score, hits read low. test concentration mostly 20 µM; stimulated with dexamethasone, 1 µM; active compounds read low. hit rate 0.47% among 220,000;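 active means plate z-score of nuclear minus cytoplasmic receptor signal below a set negative limit, without overly bright fluorescence or cell loss, cut at about -3.5 in these data, passing the limit was not always enough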;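 further: z-score of nuclear minus cytoplasmic ring GR-EGFP intensity difference per well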
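Also added: dexamethasone, 1.0 µM final. Medium: tet-free, stripped-serum medium. Detection: fixed, Hoechst-stained cells imaged at 10x for EGFP. Read-out: nuclear-to-cytoplasmic GR-EGFP distribution per well. Times: induction 48 h, compound 1 h, agonist 30 min.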
Tb hexokinase – Trypanosoma brucei hexokinase 1 inhibitors, primary screen, biochemical, G6PDH-coupled NADH absorbance, MLSCN library. hexokinase 1 [Trypanosoma brucei]. recombinant TbHK1, G6PDH-coupled NADH A340. inhibition, % at 10 µM. hit rate 0.11% among 220,000. AID 1430, 2008;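 active means inhibition of 50% or more in the single-dose primary screen; inactive means inhibition below 50%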
S1P4 antagonist – S1P4 receptor antagonists, primary screen, cell-based; Sphingosine 1-phosphate receptor 4 (Homo sapiens), O95977; S1P4-expressing cells, antagonist mode, reporter read-out; inhibition, % at 4.98 µM; hit rate 0.26% among 220,000; AID 1510, 2009; in the data active means inhibition above about 29%
Numbers stand for hits; i = inactive; nt = no result shown; ! = repeats disagree. Rows were chosen to be rich in hits. Some 1.5% of all compounds tested hit in one or more screens of this group.

SMILES	TNF death inh	S1P4 agonist	L929 necroptosis	Dynein cargo inh	Tb hexokinase	S1P4 antagonist
CCOC(=O)c1ccc(NC(=O)Nc2cccc(C)n2)cc1	i	i	i	i	i	i
O=C(NCCN1C(=O)C2C3C=CC(C3)C2C1=O)Nc1cccnc1 (configuration not stated)	i	i	i	i	i	i
Cc1c2cc(O)c(=O)cc-2oc2cc(O)c(O)cc12	i	i	i	-5.3!	i	i
O=C(O)C1CCC(=O)N1Cc1ccccc1Cl (configuration not stated)	i	15	i	i	i	i
CCN1CCN(Cc2ccc(NC(=O)Nc3ccc(OC)cc3)cc2)CC1	i	i	77	i	i	i
CC1C/C(=C/c2ccncc2)C(=O)/C(=C/c2ccncc2)C1 (configuration not stated)	i	i	i	-6	i	i
COC(=O)c1cc(=O)n(CCc2ccccc2)c(=Nc2ccc(F)cc2)s1	i	i	i	i	i	i
OC(c1ccccc1)c1nc2ccccc2s1 (configuration not stated)	50	i	i	i	i	i
Cc1ccccc1NC(=O)CSC1=C(C#N)C(c2ccsc2)CC(=O)N1 (configuration not stated)	i	i	i	i	i	i
OC(c1cc(C(F)(F)F)nc2c(Cl)cc(Cl)cc12)C1CCCCN1 (configuration not stated)	i	i	i	i	i	i
O=C1c2ccccc2C(=O)C12OC2c1ccc(Cl)cc1Cl (configuration not stated)	i	i	i	-4.6	i	i
OCC(O)/C=N/Nc1nc(N2CCCCC2)nc(N2CCCCC2)n1 (configuration not stated)	i	i	i	i	i	i
Cc1cc2[nH]c3c(c[n+](C)c4ccccc34)c2cc1C	i	i	i	-4.4	i	i
O=C(Oc1ccc(NC(=O)c2cc3c(cc2Br)OCO3)cc1)c1ccccc1	i	i	i	i	i	i
O=S1(=O)C=C(Sc2nnc(-c3ccccc3)o2)c2ccccc21	i	i	i	-4.1	i	i
COc1cc(OC)cc(C(=O)N[C@H](C(=O)Nc2nc3ccc(S(C)(=O)=O)cc3s2)C(C)C)c1	i	i	i	i	i	i
C[C@H]1C=C(C(=O)NC2CC2)O[C@@H](OCc2ccc(CO)cc2)C1	i	nt	i	i	i	nt
CCN(C(=O)CSc1nnc(C)n1-c1ccccc1)C1CCS(=O)(=O)C1 (configuration not stated)	i	i	i	i	i	i
Cc1cc(/C(N)=N/OC(=O)c2ccccc2Cl)no1	i	i	i	i	i	i
CCOC(=O)c1ccc(N=c2sc(C(=O)OC)cc(=O)n2CCCN2CCOCC2)cc1	i	i	i	-3.6!	i	60
Fc1ccccc1CNc1ccc(Cl)cc1	81	i	97	i	i	i
CCN1C/C(=C\c2cccc([N+](=O)[O-])c2)C(=O)/C(=C/c2cccc([N+](=O)[O-])c2)C1	i	i	i	-3.7	i	i
O=C(CCS(=O)(=O)c1ccccc1)Nc1nc(-c2cccs2)cs1	i	i	i	i	i	i
O=C(NCc1c(Cl)cccc1Cl)c1ccc2nnsc2c1	58	i	i	i	i	i
Cc1ccc2c(c1)c1ccc3c(c1n2C)C(=O)C=CC3=O	i	i	i	-6.9	i	i
SMILES	TNF death inh	S1P4 agonist	L929 necroptosis	Dynein cargo inh	Tb hexokinase	S1P4 antagonist
Clc1ccc(N=c2ssnc2Cl)cc1	i	i	i	-4.3	i	i
O=C(O)Cn1c(SCc2ccccc2)nc2ccccc21	i	i	i	i	i	i
CN(C)CCCN1C(=O)c2cccc3c([N+](=O)[O-])ccc(c23)C1=O	i	i	i	i	i	92
CC(C)Cn1c(N)c(C(=O)COC(=O)C2CC(=O)N(Cc3ccccc3Cl)C2)c(=O)n(C)c1=O (configuration not stated)	i	i	i	i	i	i
O=C(Nc1nccs1)c1cc2c(s1)CCCCC2	52	i	i	i	i	i
Cc1c(NC(=O)CN2C(=O)NC3(CCC(C)CC3)C2=O)c(=O)n(-c2ccccc2)n1C (configuration not stated)	i	i	i	i	i	i
COc1ccc(N=c2ssnc2Cl)cc1	i	i	i	-3.8	i	i
O=c1oc2cc(Oc3c([N+](=O)[O-])cc(C(F)(F)F)cc3[N+](=O)[O-])ccc2c2c1CCCC2	i	i	i	-3.8	i	i
CC(C)NC(=O)CCCc1c[nH]c2ccccc12	i	i	i	i	i	i
CCOC(=O)c1cnn(-c2ccccc2)c1NC(=O)CN1CCOCC1	i	i	i	i	i	i
O=C(Nc1nccs1)c1ccc(Cl)s1	i	i	96	i	i	i
COc1ccc(-c2csc(Nc3ccc(C)cn3)n2)cc1OC	i	i	i	i	i	i
Cc1onc(-c2ccccc2)c1C(=O)Nc1ccncc1	i	i	i	i	i	i
COc1cccc(/C=N/N2C(=O)C3C4c5ccccc5C(c5ccccc54)C3C2=O)c1OC (configuration not stated)	i	13	i	i	i	i
Cc1nc2ccc(S(=O)(=O)NCC(=O)Nc3cccc(F)c3)cc2s1	i	i	i	i	i	i
Cc1sc(NC(=O)c2cccs2)c(C(N)=O)c1C	i	i	75	i	i	i
Cc1oc(-c2cccc3ccccc23)nc1CN1CCN(c2ncnc3ccccc23)CC1	i	i	i	i	i	i
O=C(COc1cccc(Cl)c1)Nc1ccc2c(c1)CCC2	i	i	i	i	i	i
COC(=O)/C=C/S(=O)(=O)c1ccc(NC(C)=O)cc1	i	i	i	-3.9	i	i
O=C(Nc1ccc(Cl)cn1)Nc1ccccc1Cl	i	i	i	i	i	i
CC1C(c2ccccc2)N(C)C(c2ccccc2)C(C)C1(O)C#Cc1ccccc1 (configuration not stated)	i	40	i	i	i	i
COC(C(=O)Nc1ccc(Cl)cc1C)c1ccccc1 (configuration not stated)	97	i	i	i	i	i
COc1ccc(N=Cc2c(O)n(-c3cccc(C)n3)c(=O)c3ccccc23)c(OC)c1	i	i	i	i	i	i
C/C(=N\NC(=O)c1ccc([N+](=O)[O-])cc1)c1cc2ccccc2oc1=O	i	i	i	i	i	i
CCOC(=O)c1cc(C)n(-c2ccccc2)c1C	i	i	i	i	i	i
CCOC(=O)c1ccc(NC(=O)CN2C(=O)CCC2=O)cc1	i	i	i	i	i	i
Cc1ccc2nc3cc([N+](=O)[O-])cc([N+](=O)[O-])c3cc2c1	i	i	i	-6.3	i	29

Screening results from PubChem.
